# In ChEMBL document CHEMBL4689842, “EUbOPEN Chemogenomics Library wave 1” (2021):
# System: HEK-293T
# Assay: Multiplex assay against HEK293T;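 for Population Tubulin-Different-Phenotype (%): share of the cells with healthy nuclei that show this phenotype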
# Type: toxicity, cell-based
# Settings: human
# In short: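 Live cells were stained at seeding with Hoechst33342, BioTracker Green Microtubule Cytoskeleton Dye, MitoTracker Red and Annexin V Alexa Fluor 680, then imaged on a CQ1 microscope at 37°C and 5% CO2 after compound addition. CellPathfinder machine-learning gating split cells into Hoechst high-intensity objects or normal cells. Normal cells were split into healthy, pyknosed or fragmented nuclei, and pyknosed cells into mitotic or apoptotic. Tubulin, mitochondrial-mass and membrane-permeability phenotypes are per cents of healthy-nucleus cells.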
# [1] = 12 h, 1 µM, compound concentration 1 uM, replicate 1
# [2] = 12 h, 1 µM, compound concentration 1 uM, replicate 2
# [3] = 12 h, 10 µM, compound concentration 10 uM, replicate 1
# [4] = 12 h, 10 µM, compound concentration 10 uM, replicate 2
# [5] = 24 h, 1 µM, compound concentration 1 uM, replicate 1
# [6] = 24 h, 1 µM, compound concentration 1 uM, replicate 2
# [7] = 24 h, 10 µM, compound concentration 10 uM, replicate 1
# [8] = 24 h, 10 µM, compound concentration 10 uM, replicate 2
compound,measurement,setting,value
COc1cc2c(Nc3ccc(NC(=O)c4ccccc4)cc3)ncnc2cc1OCCCN1CCOCC1,Population Apoptotic (%),[1],25%
same,Population Fragmented Nuclei (%),[1],13%
same,Population Healthy Nuclei (%),[1],42%
same,Population Hoechst High Intensity Objects (%),[1],18%
same,Population Membrane Permeable-Phenotype (%),[1],29%
same,Population Mitochondria Different-Phenotype (%),[1],17%
same,Population Mitotic Cells (%),[1],74%
same,Population Normal (%),[1],81%
same,Population Pyknosed Nuclei (%),[1],43%
same,Population Tubulin-Different-Phenotype (%),[1],81%
same,Total Cell Count,[1],532
same,Population Apoptotic (%),[2],26%
same,Population Fragmented Nuclei (%),[2],3%
same,Population Healthy Nuclei (%),[2],84%
same,Population Hoechst High Intensity Objects (%),[2],6%
same,Population Membrane Permeable-Phenotype (%),[2],15%
same,Population Mitochondria Different-Phenotype (%),[2],39%
same,Population Mitotic Cells (%),[2],73%
same,Population Normal (%),[2],93%
same,Population Pyknosed Nuclei (%),[2],12%
same,Population Tubulin-Different-Phenotype (%),[2],96%
same,Total Cell Count,[2],927
same,Population Apoptotic (%),[3],17%
same,Population Fragmented Nuclei (%),[3],17%
same,Population Healthy Nuclei (%),[3],59%
same,Population Hoechst High Intensity Objects (%),[3],11%
same,Population Membrane Permeable-Phenotype (%),[3],3%
same,Population Mitochondria Different-Phenotype (%),[3],9%
same,Population Mitotic Cells (%),[3],82%
same,Population Normal (%),[3],88%
same,Population Pyknosed Nuclei (%),[3],22%
same,Population Tubulin-Different-Phenotype (%),[3],9%
same,Total Cell Count,[3],626
same,Population Apoptotic (%),[4],6%
same,Population Fragmented Nuclei (%),[4],3%
same,Population Healthy Nuclei (%),[4],89%
same,Population Hoechst High Intensity Objects (%),[4],2%
same,Population Membrane Permeable-Phenotype (%),[4],2%
same,Population Mitochondria Different-Phenotype (%),[4],12%
same,Population Mitotic Cells (%),[4],93%
same,Population Normal (%),[4],97%
same,Population Pyknosed Nuclei (%),[4],6%
same,Population Tubulin-Different-Phenotype (%),[4],13%
same,Total Cell Count,[4],1320
same,Population Apoptotic (%),[5],29%
same,Population Fragmented Nuclei (%),[5],14%
same,Population Healthy Nuclei (%),[5],58%
same,Population Hoechst High Intensity Objects (%),[5],21%
same,Population Membrane Permeable-Phenotype (%),[5],20%
same,Population Mitochondria Different-Phenotype (%),[5],22%
same,Population Mitotic Cells (%),[5],70%
same,Population Normal (%),[5],78%
same,Population Pyknosed Nuclei (%),[5],26%
same,Population Tubulin-Different-Phenotype (%),[5],89%
same,Total Cell Count,[5],523
same,Population Apoptotic (%),[6],2%
same,Population Fragmented Nuclei (%),[6],5%
same,Population Healthy Nuclei (%),[6],87%
same,Population Hoechst High Intensity Objects (%),[6],6%
same,Population Membrane Permeable-Phenotype (%),[6],22%
same,Population Mitochondria Different-Phenotype (%),[6],25%
same,Population Mitotic Cells (%),[6],97%
same,Population Normal (%),[6],93%
same,Population Pyknosed Nuclei (%),[6],7%
same,Population Tubulin-Different-Phenotype (%),[6],97%
same,Total Cell Count,[6],1034
same,Population Apoptotic (%),[7],9%
same,Population Fragmented Nuclei (%),[7],12%
same,Population Healthy Nuclei (%),[7],75%
same,Population Hoechst High Intensity Objects (%),[7],9%
same,Population Membrane Permeable-Phenotype (%),[7],11%
same,Population Mitochondria Different-Phenotype (%),[7],5%
same,Population Mitotic Cells (%),[7],90%
same,Population Normal (%),[7],90%
same,Population Pyknosed Nuclei (%),[7],11%
same,Population Tubulin-Different-Phenotype (%),[7],13%
same,Total Cell Count,[7],622
same,Population Apoptotic (%),[8],4%
same,Population Fragmented Nuclei (%),[8],14%
same,Population Healthy Nuclei (%),[8],79%
same,Population Hoechst High Intensity Objects (%),[8],4%
same,Population Membrane Permeable-Phenotype (%),[8],5%
same,Population Mitochondria Different-Phenotype (%),[8],3%
same,Population Mitotic Cells (%),[8],95%
same,Population Normal (%),[8],95%
same,Population Pyknosed Nuclei (%),[8],5%
same,Population Tubulin-Different-Phenotype (%),[8],15%
same,Total Cell Count,[8],1748
c1ccc2oc(-c3csc(C4CCN(Cc5nc6ncccc6[nH]5)CC4)n3)cc2c1,Population Apoptotic (%),[1],23%
same,Population Fragmented Nuclei (%),[1],23%
same,Population Healthy Nuclei (%),[1],39%
same,Population Hoechst High Intensity Objects (%),[1],19%
same,Population Membrane Permeable-Phenotype (%),[1],5%
same,Population Mitochondria Different-Phenotype (%),[1],5%
same,Population Mitotic Cells (%),[1],76%
same,Population Normal (%),[1],80%
same,Population Pyknosed Nuclei (%),[1],37%
same,Population Tubulin-Different-Phenotype (%),[1],7%
same,Total Cell Count,[1],599
same,Population Apoptotic (%),[2],13%
same,Population Fragmented Nuclei (%),[2],4%
same,Population Healthy Nuclei (%),[2],83%
same,Population Hoechst High Intensity Objects (%),[2],4%
same,Population Membrane Permeable-Phenotype (%),[2],1%
same,Population Mitochondria Different-Phenotype (%),[2],21%
same,Population Mitotic Cells (%),[2],86%
same,Population Normal (%),[2],95%
same,Population Pyknosed Nuclei (%),[2],11%
same,Population Tubulin-Different-Phenotype (%),[2],13%
same,Total Cell Count,[2],1174
same,Population Apoptotic (%),[3],17%
same,Population Fragmented Nuclei (%),[3],18%
same,Population Healthy Nuclei (%),[3],54%
same,Population Hoechst High Intensity Objects (%),[3],14%
same,Population Membrane Permeable-Phenotype (%),[3],5%
same,Population Mitochondria Different-Phenotype (%),[3],5%
same,Population Mitotic Cells (%),[3],82%
same,Population Normal (%),[3],85%
same,Population Pyknosed Nuclei (%),[3],26%
same,Population Tubulin-Different-Phenotype (%),[3],4%
same,Total Cell Count,[3],511
same,Population Apoptotic (%),[4],12%
same,Population Fragmented Nuclei (%),[4],6%
same,Population Healthy Nuclei (%),[4],86%
same,Population Hoechst High Intensity Objects (%),[4],3%
same,Population Membrane Permeable-Phenotype (%),[4],2%
same,Population Mitochondria Different-Phenotype (%),[4],10%
same,Population Mitotic Cells (%),[4],87%
same,Population Normal (%),[4],96%
same,Population Pyknosed Nuclei (%),[4],7%
same,Total Cell Count,[4],1122
same,Population Apoptotic (%),[5],20%
same,Population Fragmented Nuclei (%),[5],21%
same,Population Healthy Nuclei (%),[5],50%
same,Population Hoechst High Intensity Objects (%),[5],15%
same,Population Membrane Permeable-Phenotype (%),[5],8%
same,Population Mitochondria Different-Phenotype (%),[5],10%
same,Population Mitotic Cells (%),[5],79%
same,Population Normal (%),[5],84%
same,Population Pyknosed Nuclei (%),[5],28%
same,Population Tubulin-Different-Phenotype (%),[5],13%
same,Total Cell Count,[5],538
same,Population Apoptotic (%),[6],15%
same,Population Fragmented Nuclei (%),[6],5%
same,Population Healthy Nuclei (%),[6],86%
same,Population Hoechst High Intensity Objects (%),[6],6%
same,Population Membrane Permeable-Phenotype (%),[6],4%
same,Population Mitochondria Different-Phenotype (%),[6],12%
same,Population Mitotic Cells (%),[6],84%
same,Population Normal (%),[6],93%
same,Population Pyknosed Nuclei (%),[6],7%
same,Population Tubulin-Different-Phenotype (%),[6],30%
same,Total Cell Count,[6],1346
same,Population Apoptotic (%),[7],16%
same,Population Fragmented Nuclei (%),[7],20%
same,Population Healthy Nuclei (%),[7],60%
same,Population Hoechst High Intensity Objects (%),[7],15%
same,Population Membrane Permeable-Phenotype (%),[7],7%
same,Population Mitochondria Different-Phenotype (%),[7],5%
same,Population Mitotic Cells (%),[7],83%
same,Population Normal (%),[7],84%
same,Population Pyknosed Nuclei (%),[7],19%
same,Population Tubulin-Different-Phenotype (%),[7],7%
same,Total Cell Count,[7],500
same,Population Apoptotic (%),[8],5%
same,Population Fragmented Nuclei (%),[8],11%
same,Population Healthy Nuclei (%),[8],84%
same,Population Hoechst High Intensity Objects (%),[8],3%
same,Population Membrane Permeable-Phenotype (%),[8],6%
same,Population Mitochondria Different-Phenotype (%),[8],2%
same,Population Mitotic Cells (%),[8],95%
same,Population Normal (%),[8],96%
same,Population Pyknosed Nuclei (%),[8],3%
same,Population Tubulin-Different-Phenotype (%),[8],9%
same,Total Cell Count,[8],1653
